{"source": "ChEMBL document CHEMBL5653631", "about": "“A Potent and Selective ULK1 Inhibitor Suppresses Autophagy and Sensitizes Cancer Cells to Nutrient Stress” (iScience, 2018)", "key": {"[1]": {"biological_target": "Activated CDC42 kinase 1 (Homo sapiens) (UniProt Q07912)", "sequence (Q07912 whole entry, looked up)": "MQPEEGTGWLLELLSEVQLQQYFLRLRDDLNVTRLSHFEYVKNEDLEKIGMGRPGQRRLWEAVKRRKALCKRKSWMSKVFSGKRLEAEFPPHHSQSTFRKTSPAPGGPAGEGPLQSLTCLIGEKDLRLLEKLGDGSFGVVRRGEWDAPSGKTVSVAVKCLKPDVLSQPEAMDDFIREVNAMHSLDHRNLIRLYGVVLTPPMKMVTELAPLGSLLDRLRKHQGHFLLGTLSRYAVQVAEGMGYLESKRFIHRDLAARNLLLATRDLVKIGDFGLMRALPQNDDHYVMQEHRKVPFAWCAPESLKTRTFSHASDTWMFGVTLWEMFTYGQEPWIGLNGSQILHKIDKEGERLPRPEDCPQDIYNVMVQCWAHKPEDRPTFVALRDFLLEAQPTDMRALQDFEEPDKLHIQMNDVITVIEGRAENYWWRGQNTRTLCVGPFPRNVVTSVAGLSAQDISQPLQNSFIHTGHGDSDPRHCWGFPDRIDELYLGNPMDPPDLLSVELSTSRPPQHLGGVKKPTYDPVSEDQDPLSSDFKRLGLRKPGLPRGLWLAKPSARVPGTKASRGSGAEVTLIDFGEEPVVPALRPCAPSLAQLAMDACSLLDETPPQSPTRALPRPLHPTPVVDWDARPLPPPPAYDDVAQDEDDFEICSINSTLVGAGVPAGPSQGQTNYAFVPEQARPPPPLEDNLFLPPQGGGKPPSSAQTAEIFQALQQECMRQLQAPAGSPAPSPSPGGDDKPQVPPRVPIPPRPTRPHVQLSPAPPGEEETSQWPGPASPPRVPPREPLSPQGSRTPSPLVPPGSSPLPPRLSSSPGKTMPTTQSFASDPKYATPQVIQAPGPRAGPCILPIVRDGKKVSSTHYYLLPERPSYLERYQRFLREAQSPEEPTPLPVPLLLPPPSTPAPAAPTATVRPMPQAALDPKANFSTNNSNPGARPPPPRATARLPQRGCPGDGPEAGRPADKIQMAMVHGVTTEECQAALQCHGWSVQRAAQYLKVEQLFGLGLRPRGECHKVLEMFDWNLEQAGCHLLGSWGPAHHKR", "assay": "Inhibition of human recombinant ACK at 40 nM in presence of ATP by radiometric assay relative to control", "procedure,_shortened": "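Panel of 327 recombinant human kinases in radiometric activity assays, each screened in duplicate at a single inhibitor concentration; percent activity remaining relative to vehicle control, percent inhibition taken as 100 minus activity remaining.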"}, "[2]": {"biological_target": "Calcium/calmodulin-dependent protein kinase type II subunit alpha (Homo sapiens) (UniProt Q9UQM7)", "sequence (Q9UQM7 whole entry)": "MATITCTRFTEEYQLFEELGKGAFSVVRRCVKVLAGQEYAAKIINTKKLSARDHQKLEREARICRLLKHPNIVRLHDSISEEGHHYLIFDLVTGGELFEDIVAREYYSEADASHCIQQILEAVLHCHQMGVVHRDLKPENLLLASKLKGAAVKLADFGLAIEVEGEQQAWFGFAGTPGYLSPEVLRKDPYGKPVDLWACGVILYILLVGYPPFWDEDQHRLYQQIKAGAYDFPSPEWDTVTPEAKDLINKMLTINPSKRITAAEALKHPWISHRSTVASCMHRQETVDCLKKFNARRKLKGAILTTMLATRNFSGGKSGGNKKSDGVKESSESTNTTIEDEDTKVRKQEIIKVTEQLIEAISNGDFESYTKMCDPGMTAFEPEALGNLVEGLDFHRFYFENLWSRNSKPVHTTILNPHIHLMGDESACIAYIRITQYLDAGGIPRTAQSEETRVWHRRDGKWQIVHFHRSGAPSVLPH", "assay": "Inhibition of human recombinant CaMK2a at 40 nM in presence of ATP by radiometric assay relative to control"}, "[3]": {"biological_target": "MAP kinase-activated protein kinase 2 (Homo sapiens) (UniProt P49137)", "sequence (P49137 whole entry, looked up)": "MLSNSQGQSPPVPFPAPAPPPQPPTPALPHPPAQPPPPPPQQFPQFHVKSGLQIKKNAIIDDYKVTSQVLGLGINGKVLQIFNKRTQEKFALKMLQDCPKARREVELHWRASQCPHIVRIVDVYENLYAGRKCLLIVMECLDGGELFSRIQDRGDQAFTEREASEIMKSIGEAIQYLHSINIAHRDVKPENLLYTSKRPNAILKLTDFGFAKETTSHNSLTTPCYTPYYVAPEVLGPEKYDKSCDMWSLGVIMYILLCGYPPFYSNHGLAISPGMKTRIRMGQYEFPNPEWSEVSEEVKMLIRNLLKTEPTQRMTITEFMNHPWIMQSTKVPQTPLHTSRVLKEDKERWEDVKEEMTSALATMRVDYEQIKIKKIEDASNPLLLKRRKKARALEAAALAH", "assay": "Inhibition of human recombinant MAPKAPK2 at 40 nM in presence of ATP by radiometric assay relative to control"}, "[4]": {"biological_target": "cAMP-dependent protein kinase catalytic subunit beta (Homo sapiens) (UniProt P22694)", "assay": "Inhibition of human recombinant PKACbeta at 40 nM related to control ULK1"}, "[5]": {"biological_target": "T1, Dual specificity tyrosine-phosphorylation-regulated kinase 3 (Homo sapiens) (UniProt O43781)", "T1 sequence (whole entry)": "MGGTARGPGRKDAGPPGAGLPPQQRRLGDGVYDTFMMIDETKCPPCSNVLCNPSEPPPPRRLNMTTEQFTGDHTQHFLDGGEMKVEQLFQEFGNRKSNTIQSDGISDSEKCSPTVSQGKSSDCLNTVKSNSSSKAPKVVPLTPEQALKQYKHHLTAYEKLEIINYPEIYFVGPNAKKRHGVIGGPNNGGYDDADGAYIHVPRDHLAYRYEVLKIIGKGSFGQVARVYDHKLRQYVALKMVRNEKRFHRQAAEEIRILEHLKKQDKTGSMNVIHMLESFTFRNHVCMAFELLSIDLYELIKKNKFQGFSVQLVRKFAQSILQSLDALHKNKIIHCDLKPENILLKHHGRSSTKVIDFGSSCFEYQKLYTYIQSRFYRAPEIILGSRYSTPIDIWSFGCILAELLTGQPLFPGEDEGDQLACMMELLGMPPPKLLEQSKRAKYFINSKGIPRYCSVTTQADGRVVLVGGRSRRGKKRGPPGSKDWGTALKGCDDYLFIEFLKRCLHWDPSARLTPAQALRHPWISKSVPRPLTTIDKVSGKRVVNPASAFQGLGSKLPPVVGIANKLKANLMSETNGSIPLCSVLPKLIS", "assay": "Inhibition of human recombinant DYRK3 at 15 nM in presence of ATP by radiometric assay relative to control"}, "[6]": {"biological_target": "Glycogen synthase kinase-3 beta (Homo sapiens) (UniProt P49841)", "sequence (P49841 whole entry, looked up)": "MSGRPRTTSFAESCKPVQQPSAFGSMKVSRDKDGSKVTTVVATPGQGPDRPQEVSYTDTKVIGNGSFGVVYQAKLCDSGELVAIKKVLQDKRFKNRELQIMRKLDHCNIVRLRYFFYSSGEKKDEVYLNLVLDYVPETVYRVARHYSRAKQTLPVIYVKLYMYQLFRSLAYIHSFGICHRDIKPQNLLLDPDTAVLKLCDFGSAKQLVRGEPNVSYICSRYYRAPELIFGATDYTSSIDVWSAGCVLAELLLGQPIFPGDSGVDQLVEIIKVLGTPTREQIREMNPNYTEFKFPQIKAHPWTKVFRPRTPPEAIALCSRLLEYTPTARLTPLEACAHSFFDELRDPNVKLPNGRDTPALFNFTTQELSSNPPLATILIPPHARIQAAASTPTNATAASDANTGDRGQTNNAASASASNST", "assay": "Inhibition of human recombinant GSK3B at 15 nM related to control ULK1"}, "[7]": {"biological_target": "Proto-oncogene tyrosine-protein kinase Src (Homo sapiens) (UniProt P12931)", "sequence (P12931 2-536 limits assumed)": "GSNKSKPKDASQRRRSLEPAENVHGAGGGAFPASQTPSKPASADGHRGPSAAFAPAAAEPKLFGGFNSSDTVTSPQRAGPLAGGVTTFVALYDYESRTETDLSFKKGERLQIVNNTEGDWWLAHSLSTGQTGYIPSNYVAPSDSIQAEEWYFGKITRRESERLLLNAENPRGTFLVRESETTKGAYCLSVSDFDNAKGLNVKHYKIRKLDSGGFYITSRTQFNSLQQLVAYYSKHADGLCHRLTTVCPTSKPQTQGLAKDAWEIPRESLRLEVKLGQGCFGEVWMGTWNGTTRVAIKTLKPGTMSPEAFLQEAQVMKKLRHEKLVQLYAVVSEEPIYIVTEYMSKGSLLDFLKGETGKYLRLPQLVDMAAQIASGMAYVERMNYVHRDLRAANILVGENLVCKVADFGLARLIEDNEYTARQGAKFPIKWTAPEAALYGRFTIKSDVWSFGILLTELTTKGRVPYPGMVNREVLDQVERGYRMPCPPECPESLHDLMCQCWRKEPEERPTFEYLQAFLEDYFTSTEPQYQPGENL", "assay": "Inhibition of human recombinant SRC at 15 nM related to control ULK1"}, "[8]": {"biological_target": "Dual specificity tyrosine-phosphorylation-regulated kinase 1B (Homo sapiens) (UniProt Q9Y463)", "sequence (Q9Y463 whole entry, looked up)": "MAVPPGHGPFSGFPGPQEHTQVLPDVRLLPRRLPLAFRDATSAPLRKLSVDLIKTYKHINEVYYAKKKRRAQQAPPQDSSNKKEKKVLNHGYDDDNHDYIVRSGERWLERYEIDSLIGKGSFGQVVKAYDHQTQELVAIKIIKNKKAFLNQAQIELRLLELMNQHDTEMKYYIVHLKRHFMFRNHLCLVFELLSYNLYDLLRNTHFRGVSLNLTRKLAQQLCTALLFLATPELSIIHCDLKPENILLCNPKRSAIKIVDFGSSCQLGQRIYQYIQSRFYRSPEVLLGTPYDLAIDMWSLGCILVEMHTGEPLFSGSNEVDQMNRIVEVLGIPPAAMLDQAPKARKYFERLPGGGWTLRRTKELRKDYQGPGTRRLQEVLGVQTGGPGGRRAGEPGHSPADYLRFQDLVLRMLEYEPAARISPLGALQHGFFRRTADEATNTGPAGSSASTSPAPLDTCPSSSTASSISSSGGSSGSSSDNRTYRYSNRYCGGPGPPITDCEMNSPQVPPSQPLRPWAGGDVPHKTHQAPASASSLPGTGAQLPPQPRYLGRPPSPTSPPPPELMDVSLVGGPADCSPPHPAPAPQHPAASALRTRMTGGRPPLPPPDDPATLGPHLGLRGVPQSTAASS", "assay": "Inhibition of human recombinant DYRK1B at 500 nM in presence of ATP by radiometric assay relative to control"}, "[9]": {"biological_target": "T2, Myosin-IIIb (Homo sapiens) (UniProt Q8WXR4)", "T2 sequence (whole entry)": "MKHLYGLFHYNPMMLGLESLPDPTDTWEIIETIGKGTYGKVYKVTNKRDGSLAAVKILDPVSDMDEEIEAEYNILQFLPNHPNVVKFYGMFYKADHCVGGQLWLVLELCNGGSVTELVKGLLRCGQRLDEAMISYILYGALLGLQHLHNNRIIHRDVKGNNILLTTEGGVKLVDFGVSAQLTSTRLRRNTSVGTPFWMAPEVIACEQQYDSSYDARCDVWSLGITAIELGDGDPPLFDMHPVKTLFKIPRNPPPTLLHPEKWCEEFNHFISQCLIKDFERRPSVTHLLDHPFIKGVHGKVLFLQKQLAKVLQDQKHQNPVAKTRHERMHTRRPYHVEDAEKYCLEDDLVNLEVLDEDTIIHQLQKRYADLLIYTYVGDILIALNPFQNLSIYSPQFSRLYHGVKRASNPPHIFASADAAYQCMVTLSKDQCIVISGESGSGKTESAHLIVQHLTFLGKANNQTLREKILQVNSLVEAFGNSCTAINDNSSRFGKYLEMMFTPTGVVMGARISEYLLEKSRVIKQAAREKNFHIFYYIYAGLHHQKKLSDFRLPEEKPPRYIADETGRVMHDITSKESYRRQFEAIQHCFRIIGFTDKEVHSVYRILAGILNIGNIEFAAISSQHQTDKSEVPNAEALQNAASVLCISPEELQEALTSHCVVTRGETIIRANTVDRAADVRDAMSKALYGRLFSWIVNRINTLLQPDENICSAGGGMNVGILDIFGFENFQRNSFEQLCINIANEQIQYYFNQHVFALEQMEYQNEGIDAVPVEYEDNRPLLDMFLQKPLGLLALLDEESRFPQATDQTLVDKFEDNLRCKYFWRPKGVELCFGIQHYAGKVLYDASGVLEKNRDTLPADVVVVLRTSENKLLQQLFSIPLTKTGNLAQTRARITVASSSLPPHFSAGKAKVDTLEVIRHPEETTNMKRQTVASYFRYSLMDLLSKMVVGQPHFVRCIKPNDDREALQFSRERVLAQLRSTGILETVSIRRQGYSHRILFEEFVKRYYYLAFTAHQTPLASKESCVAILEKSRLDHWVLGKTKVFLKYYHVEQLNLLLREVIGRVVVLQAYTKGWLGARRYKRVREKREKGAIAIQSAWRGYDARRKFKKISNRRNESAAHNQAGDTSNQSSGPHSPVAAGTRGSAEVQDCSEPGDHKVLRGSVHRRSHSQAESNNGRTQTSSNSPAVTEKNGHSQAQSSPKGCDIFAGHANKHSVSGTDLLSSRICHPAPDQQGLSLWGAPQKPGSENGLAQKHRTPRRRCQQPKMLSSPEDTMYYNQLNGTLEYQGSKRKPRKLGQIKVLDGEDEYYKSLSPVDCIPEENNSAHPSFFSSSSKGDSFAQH", "assay": "Inhibition of human recombinant MYO3B at 500 nM related to control ULK1"}}}
{"smiles": "O=C(N[C@@H](C1CC1)C(F)(F)F)c1cc(-c2cnn3cc(-c4ccc(F)cc4)cnc23)cs1", "values": [{"measurement": "inhibition", "setting": "[1]", "value": 17, "unit": "%"}, {"measurement": "inhibition", "setting": "[2]", "value": 0, "unit": "%"}, {"measurement": "inhibition", "setting": "[3]", "value": 0, "unit": "%"}, {"measurement": "fold change (FC)", "setting": "[4]", "value": 0}]}
{"smiles": "CC(C)[C@H](NC(=O)c1cc(-c2cnn3cc(-c4ccc(OCCN5CCCCC5)cc4)cnc23)cs1)C(F)(F)F", "values": [{"measurement": "inhibition", "setting": "[5]", "value": 23, "unit": "%"}, {"measurement": "fold change (FC)", "setting": "[6]", "value": 0.13}, {"measurement": "fold change (FC)", "setting": "[7]", "value": 0.17}]}
{"smiles": "CNC(=O)c1ccccc1Oc1nc(Nc2cc(OC)c(OC)c(OC)c2)ncc1Br", "values": [{"measurement": "inhibition", "setting": "[8]", "value": 0, "unit": "%"}, {"measurement": "fold change (FC)", "setting": "[9]", "value": 0.15}]}
